Data from the EternaBench riboswitch data.

System: MS2 coat protein
Assay: apparent Kd, MS2 coat protein; higher = weaker binding; RNA-MaP array; FMN 200 µM where present
Outline: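 Two titrations, one without ligand and one with constant ligand, were run with SNAP-549-labelled MS2 coat protein from 0.7 or 1.5 nM, doubling to 3 µM. The targets were designs transcribed by stalled E. coli RNA polymerase on Illumina sequencing-chip clusters, in 100 mM Tris-HCl pH 7.5, 80 mM KCl, 4 mM MgCl2, BSA, DTT, yeast tRNA and Tween-20. The apparent Kd is the median of filtered per-cluster binding-curve fits, with green signal normalised to red-channel RNA signal and control-cluster median Fmax.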

[1] = designed as: OFF switch for flavin mononucleotide, no ligand
[2] = ligand present: flavin mononucleotide, designed as: OFF switch for flavin mononucleotide
[3] = designed as: ON switch for flavin mononucleotide, no ligand
[4] = ligand present: flavin mononucleotide, designed as: ON switch for flavin mononucleotide

Sequence	apparent Kd [1] [nM]	apparent Kd [2] [nM]	apparent Kd [3] [nM]	apparent Kd [4] [nM]
AUCAUGUAAGGAUAUCUUAUAUGGAUCGAAAGAUCAAGUUAAGAGAAGGUACAUGAGGAUCACCCAUGUAUAAC	21.2	27.2	–	–
UAGAAGUCAGGAUAUGCAUGGCGGGACUUGCGUCGUGGCGUGCAGAAGGGACAUGAGGAUCACCCAUGUGGAGU	179	230	–	–
AUACUCAUGUAAGGAUAUGCAGCCGAAACGGCUGCAGAAGGUACUAAAAUACAUGAGGAUCACCCAUGUCUUUUUAAUUUAGAC	–	–	258	255
CAUACACAUGAGGAUCACCCAUGUGAGGAUAUGAAUACGUUGUCCGUAGGCGACGUGAUCAGAAGGCGCUUGGU	45.4	61.8	–	–
AGAAACUACGAGAAGGACAUGAGGAUCACCCAUGUAACCACUAUGUGGAAUGUAGGAUAUCGUAGUUUCAGGAUCGUGAGAUCA	6.17	9.84	–	–
AGUACUCAAAGAGUACCCAUACGGACAUGAGGAUCACCCAUGUAGGAUAUGCUACUCAAAGAGUAGUAGAAGGACAUAUACCUC	8.91	15.7	–	–
UCGAAACAGACAGGAUAUGCAGGGAGGUGCCGGUACAUGAGGAUCACCCAUGUAGAAGGGUCUCGAGUUGAACUUCAGUCAAAG	9.61	19.5	–	–
GCAUGUAAGUAGAAGGGCAGAUAUUUUGAUACUGCAGGAUAUGCAGAAUCAUAUCCACAUGAUAACAUGAGGAUCACCCAUGUA	32.7	25.6	–	–
GCGUAUUAGGUGUAGCUAGUCAUUCAAGAAGGGUGAAGAACAUGAGGAUCACCCAUGUAGUUUAUACAGGAUAUUGAUAUACGC	–	–	528	235
UUUGCAUUCCGAGGAUAUUCAUAUAAUAAAUAAACAUGAGGAUCACCCAUGUGGCGAUAGCCUAGGGAGAAGGCGGUUUGCUUU	–	–	87.7	29.6
GGUGGUUGAGGAUAUACGAACAUGUCGCCAGAUGUCAUGGUACAUGAGGAUCACCCAUGUAGAAGGUGGUUGUC	357	576	–	–
GGAUUACAUGAGGAUCACCCAUGUGAGGAUAUCGAUGUCCCUAGCAGCGUGCGGGACUCGAGAAGGCACUUGGA	47.5	248	–	–
GGAAAGCGAGGAUAUACAUGAGGAUCACCCAUGUAAACAAACAAACAAACAAACAAAUGUAGAAGGCGCAAAAC	43.9	43	–	–
GGGCAUAAUACAUGAGGAUCACCCAUGUCAGAAAGGGUAAUCAGAAGGUACUAUUAGAGAAAGAGUAAGGAUAUGAAUAUGCCC	–	–	973	103
CCCUCGCGAGGAUAUGCAUCCUCCCUCAUUUCUUUCACUACACAUGAGGAUCACCCAUGUAGAAGGCGCUCUCC	49.9	38.6	–	–
GAUCGACCUGAGAAGGCACAUGAGGAUCACCCAUGUUGAACCAUACAUGCCACAAAGUGGCAAUGUGAGGAUAUCAGGUCGAUC	6.54	12.1	–	–
UCUAAUUAGUGAGGAUAUGCAUAAUUUAUAACUGCAGAAGGCACAAACCUCAAGACAUGAGGAUCACCCAUGUGGAAUAUAGAU	93.8	215	–	–
UUUAUACAUGAGGAUCACCCAUGUGAGGAUAUGCUUUAUUAUUAUUAUUAUUAUUAUUGCAGAAGGUACGUUAU	35.7	36.1	–	–
UUACAUACAAAGGUACAUGAGGAUCACCCAUGUUUGUUGGGAAGAAGGGUAACAAUACUACACAUACAGGAUAUUUCACAAACA	–	–	49	35.4
CUGGAAGUCGUAGGAUAUGGUGAUGUACAUGAGGAUCACCCAUGUCCGUCUUCUCUCACAAGAUGCCAGAAGGACGACUUCCGG	–	–	625	101
AAUAACAGAGGAUAUACUAUUUUAUGUGUUUGUUGUUUUGAACAUGAGGAUCACCCAUGUAGAAGGCUGAAUGA	28.8	30.7	–	–
UGUCGGAGCAGAGGAUAUUACAUGAGGAUCACCCAUGUAUGAACCAAUAGCUGGAAACAGCAAUGUAAGAAGGCUGUUCCGACA	11.9	134	–	–
UAUUACCUAGGAUAUACAUGAGGAUCACCCAUGUCACGGGUCAACUUGUCCUAUGCGUGUAGAAGGAGGGACCC	19.8	21.3	–	–
UUUACAUGAGGAUCACCCAUGUCUUGCAAGAUGAGUUCUGGUGAGGAUAUACAUGAUAAAGAACUGUAGAAGGCACUGGGUACA	–	–	305	362

Sequence	apparent Kd [1] [nM]	apparent Kd [2] [nM]	apparent Kd [3] [nM]	apparent Kd [4] [nM]
CGUAUGUCAGGAUAUGCGUAUGCCGCUCAGGGCGAGCGGCAGCAGAAGGGACAUGAGGAUCACCCAUGUUCGGG	71.4	49.3	–	–
AUUUAUGGCCAGAAGGACAUGAGGAUCACCCAUGUAGGAUAUGGACGAUUUUGCUUGGCGGUUCGUUUAGGAAGCACCGGUGGU	–	–	23.8	7.18
UUAAUUCGAAACAUGAGGAUCACCCAUGUGUUGUGGUUAAUAUAGGAUAUGAGGAUACUUUUUUGUCAGAAGGAUGAUGGUACU	–	–	11.8	10.8
UCAUGUAUGUAGGAUAUCGAUGUCCUUGGACAUCGAGAAGGACGUACAUGAGGAUCACCCAUGUAACUUGCAUG	25.4	16.8	–	–
GCUUGUAGAGGAUAUACAAGGGCCUUAGCGAAUAACACCGCACAUGAGGAUCACCCAUGUAGAAGGCUACCACC	15.6	77.6	–	–
GUCUGAUUGUAGAAGGUACUUAAUACUCAUGUAACAUGAGGAUCACCCAUGUAUCAACAAUAUUGUAAGGAUAUACAAAUCUCA	–	–	–	222
UUCAGCUCGUGAGGAUAUACAUGUGCUGGAUACAGCACUAUUAUGUUCACAUGAGGAUCACCCAUGUAGAAGGCACGAGCUGAG	16.6	21.4	–	–
AUAAGCUCGUCAGGAUAUGCGACACUGUUUCUGCAGUGUGGUAUGAUCACAUGAGGAUCACCCAUGUAGAAGGGACGAGCUUAU	6.66	13.9	–	–
AGCCUGAGUCGAGGAUAUUAUGGAUCCUUUAAUACAUGAGGAUCACCCAUGUAAUUAAUUAUACAUGAGAAGGUGACUCAGGCA	–	–	265	25.1
UUGAUUAUACAAGGAUAUCAAUUGUAUACAAGUCUUACAUGAGGAUCACCCAUGUUAAAUUUUUUUGAGAAGGUGUAUUGUCAG	–	–	40.2	24
GGAGCCGGUACUGAGGAUAUUCAUAUUAAAACAUGAGGAUCACCCAUGUAGGCCAGAAGGCCUUGGGAGAAGGCAGAUCGGCUCC	–	–	408	25.9
ACACCGUCAGGAUAUUGGAAGACACCCAGGAGGGUGCCUUUCGAGAAGGGACAUGAGGAUCACCCAUGUGCAGU	27.9	58.6	–	–
UCAGUAGAGUCAGGAUAUACGAAAGGCGAUCCAUACAUGAGGAUCACCCAUGUAGAAGGGACUCUACUGUAAGUCGGAAACGAC	309	21.9	–	–
UUGGCGCGAUCCUGGGUCUCACAUGAGGAUCACCCAUGUAGAGAGGAUAUGCAUAGGGCCCAAUGGCAGAAGGCUCUACAUGAG	91.4	57.2	–	–
UGCAGACGAGGAUAUGAUCAAUAAUACAUGAGGAUCACCCAUGUAAUACUGAUCCAUGGAUCAGAAGGCGUCUGCA	16.7	22.9	–	–
AACAAGUCAGGAUAUGUUAAAGGUUACGAAAGGGAUAAAGGGCAGAAGGGACAUGAGGAUCACCCAUGUAAUAA	58	50.2	–	–
ACAUGAGGAUCACCCAUGUUAUCCGGGACUUCAAUUGUUUCUAGAAGGCUGUUUGCUUGUUAGUCAGAGGAUAUAGAAUCAAAU	10.2	10.1	–	–
AGCGGAUAACAGUAGGAUAUGGCCAACGCCACAUGAGGAUCACCCAUGUCGUACCGGCACCUGGACUAGAAGGACUGCCUCCCGC	–	–	30.8	14.5
AAGGAAACCACAGGAUAUGGCUAGAAUAUCUAGCCAGAAGGGUGGUCGAAACCAUGUAAAUACAUGAGGAUCACCCAUGUGUCC	–	–	345	378
GGGUGGCGUAGAGGAUAUGUGGUACAUGAGGAUCACCCAUGUGCAUAUGAUGUUCAUGUUUAUGUAUAGAAGGCUACGUCGCUA	–	–	26.1	36.4
CGCUGGAUCGAGAAGGCCAUGUGGGACGCGAGCAGUGAUGUUAGGACAUGGAGGAUAUCGAACAUGAGGAUCACCCAUGUAACC	–	–	438	25.5
GGGUACAUGAGGAUCACCCAUGUAACGUGGAUAAGCUAUAAUAGAAGGAUAAGAGGAGAUGAGGUAUAGGAUAUAUCAUGGGUG	42.6	17.1	–	–
ACUAGAUGAGGAUAUGCAUAUUUUCGUGUUCUUCUAGGUUAACAUGAGGAUCACCCAUGUAGAAGGCGUCUAUA	19.7	35	–	–
UUUUUCUCAGGAUAUACAUGAGGAUCACCCAUGUAUAUUAGGAAUAAUACAUGGGAAUGUAGAAGGGAGCUCAU	128	98.4	–	–
